Reference: paper PMC2655349 (Nuclear medicine and biology, 2009)
Where two headings read alike, the source gives them in different places.

Columns and labels:
[1] = radiopharmaceutical biodistribution in rats following intravenous injection; assay type: in vivo, rat; conditions: male rats, i.v.; for Percentage of Injected Dose per Organ, Blood: blood assumed 7% of body mass
Outline: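 67Ga-labelled chelate prepared with ligand in ethanol containing acetylacetone at 70°C for 20 min, diluted with saline to 5–10% ethanol, filtered, purity checked by C18 TLC. Given 1–5 μCi (0.037–0.185 MBq) via femoral vein to ether-anaesthetised male Sprague-Dawley rats. Organs sampled at 1 min and 2 h. Data given as %ID/organ and %ID/g wet tissue; blood taken as 7% and muscle as 42% of body mass.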

[2] = rats, ref [11], cited from earlier work
[3] = 60-minutes rather than 120-minutes post-injection
[4] = 1 min, based on % injected dose per gram

Row | SMILES | Percentage of Injected Dose per Organ, Brain ([1]; 1 min post-injection) | Percentage of Injected Dose per Organ, Heart ([1]; 1 min post-injection) | Percentage of Injected Dose per Organ, Kidney (1) ([1]; 1 min post-injection) | Percentage of Injected Dose per Organ, Liver ([1]; 1 min post-injection) | Percentage of Injected Dose per Organ, Lungs ([1]; 1 min post-injection) | Percentage of Injected Dose per Organ, Spleen ([1]; 1 min post-injection) | Percentage of Injected Dose per Organ, Blood ([1]; 1 min post-injection) | Percentage of Injected Dose per Organ, Brain ([1]; 120 min post-injection) | Percentage of Injected Dose per Organ, Heart ([1]; 120 min post-injection) | Percentage of Injected Dose per Organ, Kidney (1) ([1]; 120 min post-injection) | Percentage of Injected Dose per Organ, Lungs ([1]; 120 min post-injection) | Percentage of Injected Dose per Organ, Spleen ([1]; 120 min post-injection) | Percentage of Injected Dose per Organ, Blood ([1]; 120 min post-injection) | Heart/Blood ratio [2, 3] | Heart/Liver ratio [2, 3] | Heart/Lung ratio [2, 3] | Heart/Blood ratio [2, 4] | Heart/Liver ratio [2, 4] | Heart/Lung ratio [2, 4]
1 | [86Rb+].[Cl-] [[^86Rb]RbCl, [^86Rb]rubidium chloride] | 0.08 ± 0.01 Percentage of Injected Dose per Organ | 2.86 ± 0.38 Percentage of Injected Dose per Organ | 6.7 ± 1.1 Percentage of Injected Dose per Organ | 5.4 ± 0.8 Percentage of Injected Dose per Organ | 2.0 ± 0.3 Percentage of Injected Dose per Organ | 0.32 ± 0.08 Percentage of Injected Dose per Organ | 3.61 ± 0.28 Percentage of Injected Dose per Organ | 0.12 ± 0.01 Percentage of Injected Dose per Organ | 0.69 ± 0.02 Percentage of Injected Dose per Organ | 1.01 ± 0.04 Percentage of Injected Dose per Organ | 1.11 ± 0.01 Percentage of Injected Dose per Organ | 0.71 ± 0.13 Percentage of Injected Dose per Organ | 1.43 ± 0.08 Percentage of Injected Dose per Organ | – | – | – | – | – | –
2 | [C-]#[N+]CC(C)(C)OC.[C-]#[N+]CC(C)(C)OC.[C-]#[N+]CC(C)(C)OC.[C-]#[N+]CC(C)(C)OC.[C-]#[N+]CC(C)(C)OC.[C-]#[N+]CC(C)(C)OC.[Tc] [[^99mTc]Tc-Sestamibi^1+, [^99mTc]Tc-sestamibi] | – | – | – | – | – | – | – | – | – | – | – | – | – | 208 ± 25 | 5.3 ± 1.7 | 6.5 ± 1.7 | 11.1 ± 0.2 | 1.7 ± 0.1 | 1.3 ± 0.2
